Source: PubChem BioAssay AID492974 (The Scripps Research Institute Molecular Screening Center, 2010)
Calls of active or inactive are those of the source.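 Rule for the calls: active = inhibition of the enzyme above 50%; inactive = the rest.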

These compounds were tested against Aspartyl aminopeptidase (Plasmodium falciparum (isolate 3D7)) (UniProt Q8I2J3) (assay: inhibition of purified P. falciparum M18AAP – biochemical, fluorescence, powder samples, assay provider, late-stage follow-up (AID 492974)). Details: recombinant PfM18AAP, H-Glu-NHMec fluorogenic substrate; at 5 µM; active compounds read high.
Method in brief: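 Test system: Recombinant PfM18AAP enzyme | Input: 1 µg/mL enzyme | Timing: 10 min preincubation, 30 min read | Measured by: Fluorescence, ex 370 nm / em 460 nm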

Sequence of Aspartyl aminopeptidase (Plasmodium falciparum (isolate 3D7)) (Q8I2J3 whole entry, looked up): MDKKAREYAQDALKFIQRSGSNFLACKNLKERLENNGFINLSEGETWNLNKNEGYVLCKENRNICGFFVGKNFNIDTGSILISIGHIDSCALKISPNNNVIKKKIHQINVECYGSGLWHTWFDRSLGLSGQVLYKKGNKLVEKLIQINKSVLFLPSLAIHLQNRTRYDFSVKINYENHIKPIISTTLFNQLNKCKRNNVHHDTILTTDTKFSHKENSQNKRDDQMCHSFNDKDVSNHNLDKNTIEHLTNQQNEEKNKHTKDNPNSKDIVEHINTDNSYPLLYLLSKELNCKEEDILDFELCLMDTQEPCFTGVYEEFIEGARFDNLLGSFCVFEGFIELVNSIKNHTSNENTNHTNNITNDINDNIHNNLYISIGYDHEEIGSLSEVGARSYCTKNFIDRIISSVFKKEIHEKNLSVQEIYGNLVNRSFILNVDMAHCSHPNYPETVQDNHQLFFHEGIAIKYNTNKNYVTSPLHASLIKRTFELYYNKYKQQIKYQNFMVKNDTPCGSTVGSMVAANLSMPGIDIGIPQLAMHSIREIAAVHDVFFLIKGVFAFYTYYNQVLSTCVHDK

SMILES	inhibition
O=C(Nc1ccc([N+](=O)[O-])cc1)Nn1cnnc1	59%
O=C(COc1ccccc1C(=O)N/N=C/c1ccc(O)c(O)c1)N/N=C/c1ccc(O)c(O)c1	76%
Cc1c(Cl)cccc1NC(=O)Nn1cnnc1	10% (inactive)
COc1ccc2nc(C)cc(SCC(=O)N/N=C/c3ccc(O)c(O)c3)c2c1	63%
COC(=O)CN(n1cnnc1)S(=O)(=O)c1ccccc1Cl	26% (inactive)
CC(C)n1c(SCC(=O)Nc2nncs2)nnc1-c1ccco1	5% (inactive)
O=C(CSc1nc2ccccc2c(=O)[nH]1)c1ccc(O)c(O)c1	10% (inactive)
CCC(C)c1ccc(O)c(N)c1 (stereo unspecified)	65%
O=C(Nc1ccc(Cl)c(Cl)c1)Nn1cnnc1	63%
CCN(CC)S(=O)(=O)c1ccc(C(=O)Nn2cnnc2)cc1	26% (inactive)
O=C(Nn1cnnc1)c1ccccc1-c1ccccc1	21% (inactive)
O=C(O)c1cn[nH]c1-n1cnnn1	2% (inactive)
O=C(Nc1cc(Cl)ccc1Cl)Nn1cnnc1	54%
COC(=O)CN(n1cnnc1)S(=O)(=O)c1ccc(C)cc1	0% (inactive)
COc1ccc(C(=O)n2cnnc2N)cc1	4% (inactive)
Oc1ccc(-c2csc(-c3ccccc3)n2)cc1O	90%
Cc1cc(C)cc(C(=O)n2cnnc2N)c1	0% (inactive)
Br/C(C=Nn1cnnc1)=C\c1ccccc1	17% (inactive)
CC1(C)CC2(CC(c3ccccc3F)c3ccc(O)c(O)c3O2)NC(=S)N1 (stereo unspecified)	50%
Cc1nc(-c2ccc(O)c(O)c2)cs1	74%
CCc1ccccc1NC(=S)Nn1cnnc1	6% (inactive)
O=C(Nc1cccc(C(F)(F)F)c1)Nn1cnnc1	27% (inactive)
Oc1cc(O)c2c(c1)O[C@H](c1ccc(O)c(O)c1)[C@H](O)C2	49% (inactive)
O=S(=O)(Nn1cnnc1)c1ccccc1	10% (inactive)
CS(=O)(=O)c1ccc2c(c1)sc1nc(=O)c(/C=C3/C=CC(=O)C(O)=C3)c(N)n12	55%
Oc1ccc(-c2cn3ccccc3n2)cc1O	42% (inactive)

SMILES	inhibition
Cc1ccc([N+](=O)[O-])cc1-c1[nH]c(-c2ccc(O)c(O)c2)nc1-c1ccccc1	83%
O=C(Nc1ccccc1Cl)Nn1cnnc1	35% (inactive)
CC1(C)CC(=O)c2c(oc3cc(O)c(O)cc23)C1	29% (inactive)
NCCc1ccc(O)c(O)c1	40% (inactive)
O=C(Nc1ccc(Cl)cc1Cl)Nn1cnnc1	48% (inactive)
COc1cc([N+](=O)[O-])ccc1NC(=O)Nn1cnnc1	4% (inactive)
S=C(Nc1cc(Cl)ccc1Cl)Nn1cnnc1	24% (inactive)
O=C(CNC(=O)c1ccccc1)NCCc1ccc(O)c(O)c1	50%
O=c1[nH]c(CSc2ncn[nH]2)nc2ccccc12	0% (inactive)
O=C(CSc1ncn[nH]1)OCN1C(=O)c2ccccc2C1=O	0% (inactive)
Cc1ccc(-n2c(O)c(/C=N/n3cnnc3)c3ccccc3c2=O)cc1	18% (inactive)
O=c1c2c([N+](=O)[O-])cc([N+](=O)[O-])cc2sn1Cc1ccccc1	44% (inactive)
COC(=O)c1cc(C(=O)Nn2cnnc2)cc([N+](=O)[O-])c1	48% (inactive)
O=C(NC(=S)Nn1cnnc1)c1ccccc1Br	15% (inactive)
O=C(CSc1nn(-c2ccccc2)c(=S)s1)Nn1cnnc1	15% (inactive)
COc1cc([N+](=O)[O-])ccc1NC(=S)Nn1cnnc1	52%
Cc1cc(=O)[nH]c(SCC(=O)c2ccc(O)c(O)c2)n1	0% (inactive)
OC(Cn1cnnc1)c1ccccc1 (stereo unspecified)	19% (inactive)
Nc1nncn1C(=O)CCCOc1ccc(Cl)cc1Cl	0% (inactive)
O=C(O)CSc1ncn[nH]1	0% (inactive)
COc1ccc(Cl)cc1NC(=O)Nn1cnnc1	22% (inactive)
Cc1cc(C)n2c(=S)[nH]nc2n1	30% (inactive)
Cc1nc2ccccn2c1C(=O)NNC(=O)Nc1ccccc1	11% (inactive)
COc1cccc2c(SCC(=O)N/N=C/c3ccc(O)c(O)c3)cc(C)nc12	51%
CN1CCc2cccc3c2[C@@H]1Cc1ccc(O)c(O)c1-3	35% (inactive)
CCOC(=O)C1=C(CS(=O)(=O)c2ccc(F)cc2)NC(=O)NC1c1ccc(O)c(O)c1 (stereo unspecified)	58%

SMILES	inhibition
Cc1cc(OCC(=O)Nn2cnnc2)ccc1Br	55%
COc1cc(Br)cc(/C=N/c2ncn[nH]2)c1O	0% (inactive)
COc1ccc(NC(=O)NNC(=O)CCc2ccc(O)c(O)c2)cc1OC	23% (inactive)
Cc1cccc(NC(=S)Nn2cnnc2)c1C	13% (inactive)
O=C(Nc1ccc(Br)cc1Cl)Nn1cnnc1	71%
CC1=NNC(=O)/C1=C\c1cn(-c2ccccc2)nc1-c1ccc(F)cc1	9% (inactive)
Cc1ccc(NC(=S)Nn2cnnc2)c(C)c1	3% (inactive)
Oc1ccc(-c2csc(-c3cccnc3)n2)cc1O	81%
O=C(CSc1ncn[nH]1)Nc1nc(-c2ccccc2)ns1	7% (inactive)
O=C(O)c1ccc(O)c(O)c1	21% (inactive)
O=C(Nn1cnnc1)c1csc2ccccc12	22% (inactive)
COC(=O)CN(n1cnnc1)S(=O)(=O)c1ccccc1	0% (inactive)
COc1cccc(-c2cc(C(=O)Nn3cnnc3)c3ccccc3n2)c1	25% (inactive)
Oc1ccc(/C=C/c2cc(O)cc(O)c2)cc1	50%
Oc1ccc(C2=Nn3c(nnc3-c3ccco3)SC2)cc1O	52%
Cc1ccc(Cl)cc1NC(=S)Nn1cnnc1	17% (inactive)
O=c1[nH]c(=S)[nH]c(O)c1/C=C1\C=c2ccccc2=N1	42% (inactive)
O=c1c(O)c(-c2ccc(O)c(O)c2)oc2cc(O)cc(O)c12	43% (inactive)
Cc1ccc(Cl)cc1NC(=O)Nn1cnnc1	35% (inactive)
Oc1ccc(CCNc2c3ccccc3nc3ccccc23)cc1O	52%
CN1C(=O)N(c2cccc3ccccc23)C(n2cncn2)C1(C)C (stereo unspecified)	5% (inactive)
O=[N+]([O-])c1cc([N+](=O)[O-])c2cccnc2c1Oc1ccccc1O	16% (inactive)
O=C(Nc1cccc(Cl)c1Cl)Nn1cnnc1	29% (inactive)
O=C(CSc1nnc(-c2ccccc2)o1)Nn1cnnc1	58%
